AHR act = activates the human aryl hydrocarbon receptor; AHR-responsive luciferase reporter cells, luminescence; activation, % at 5 µM; 2.5% of 320,000 active; P35869; AID 2796; in the data active = activation above about 47%
ABCB6 inh MLPCN = blocks the human ABCB6 transporter; K562-ABCB6 porphyrin accumulation, flow cytometry, 1 h; hits give low values; fluorescence ratio to DMSO, % at 10 µM; 0.19% of 360,000 active; AID 602162;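 active = fluorescence ratio to DMSO below 75%, the collection mean minus 3 SD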;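 note: signal is porphyrin accumulated inside mitochondria; lower ratio means ABCB6 inhibition with less porphyrin fluorescence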
STAT3 activator = STAT3 signaling activation; 0.91% of 190,000 active; activation (% of control), % at 5.6 µM; U3A cells, IL-6 STAT3-luciferase reporter, luminescence; 100% = signal with IL-6 EC80 alone;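 active = activation above the screen-wide mean of compound activation plus 3 SD, cut at about 130% in these data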
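Test system: Human STAT1-deficient U3A cells with stable STAT3-luciferase reporter | Also added: Interleukin-6, 33 ng/mL | Timing: Compound pre-incubation 1 h before IL-6, then 6 h stimulation at 37 °C | Technique: Luciferase reporter luminescence | Read-out: Percent of IL-6-only median luminescence | Benchmarks: IL-6-only wells as 100% reference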
FXN GAA850 act = frataxin GAA850 promoter activation. AID 540364. 0.56% of 360,000 active. HEK293 lucGAA850 FXN promoter luciferase reporter, 24 h; percent of 10 µM SAHA response. activation, % at 6 µM;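 active = activation above the average of all compounds screened plus 3 SD, cutoff fixed separately per campaign, cut at about 7.5% in these data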
AHR act confirm = confirmation of human aryl hydrocarbon receptor activators | 87% of 2,300 active | human cells, AHR-responsive luciferase reporter, luminescence | AID 2845 | shares compounds with AHR act | activation, % at 9 µM; in the data active = activation above about 49%;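 note: HepG2 hepatoma cells carrying a DRE-driven firefly luciferase reporter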
PXR act counter = PXR activation, counter-screen for AHR activators. shares compounds with AHR act. 88% of 2,300 active. activation, % at 11.6 µM. cell-based PXR reporter, luciferase luminescence; in the data active = activation above about 11%;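 note: human hepatoma DPX-2 cells expressing full-length human PXR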
Target sequence (O75469 whole entry, looked up): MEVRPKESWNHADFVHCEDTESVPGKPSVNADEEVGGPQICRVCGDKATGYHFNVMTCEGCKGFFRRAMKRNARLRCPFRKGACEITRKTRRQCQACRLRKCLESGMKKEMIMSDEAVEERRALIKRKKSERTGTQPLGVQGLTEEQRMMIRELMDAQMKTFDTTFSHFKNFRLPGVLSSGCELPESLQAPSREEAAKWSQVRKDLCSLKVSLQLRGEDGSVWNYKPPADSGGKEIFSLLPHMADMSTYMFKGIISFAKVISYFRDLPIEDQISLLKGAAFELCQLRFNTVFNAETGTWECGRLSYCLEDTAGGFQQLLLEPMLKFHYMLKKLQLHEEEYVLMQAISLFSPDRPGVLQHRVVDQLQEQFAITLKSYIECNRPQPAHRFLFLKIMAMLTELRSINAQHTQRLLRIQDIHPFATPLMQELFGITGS
Hits are given with their value; - = inactive; . = no result shown. Most compounds without a hit are left out; they make up all but 3.3% or so of the library.

SMILES	AHR act	ABCB6 inh MLPCN	STAT3 activator	FXN GAA850 act	AHR act confirm	PXR act counter
O=[N+]([O-])c1cc2c(c([N+](=O)[O-])c1)Nc1ccccc1O2	.	-	.	-	.	.
Nc1ccc2nn(-c3ccc(F)cc3)nc2c1	106	-	.	-	-	14
O=C(COC(=O)/C=C/c1ccccc1[N+](=O)[O-])NC(=O)NC1CCCC1	.	-	.	-	.	.
Cc1nc2scc(-c3cccs3)c2c(=O)[nH]1	-	-	-	-	.	.
CC(C)C(NC(=O)c1ccco1)C(=O)NC1CCCCCC1 (stereo not drawn)	-	-	.	-	.	.
CC(C)c1ccc(NC(=O)c2sccc2-n2cccc2)cc1	84.4	-	-	-	112.5	45.9
Cn1ncc(Cl)c1C(=O)Nc1ccc2c(c1)OCO2	123.2	-	.	-	117.0	13.2
CS(=O)(=O)N(CC(=O)O)c1ccc(Oc2ccccc2)cc1	-	-	-	-	.	.
COc1ccc(CNC(=O)CSc2nnc(Cn3nnc4ccccc43)n2C)cc1	-	-	-	-	.	.
COC(=O)Nc1nn(-c2ccc(Cl)cc2)c(=O)c(C#N)c1C	96.2	-	.	-	-	14.2
CCc1nnc(NC(=O)CSc2nc(C)cc(C)c2C#N)s1	102	-	-	-	62	45
Cc1c(-c2nc(-c3cccnc3)no2)cccc1[N+](=O)[O-]	88	-	-	-	119	19
CCN1C(=O)c2ccc(C(=O)Nc3cccc(C(=O)O)c3)cc2C1=O	-	-	.	-	.	.
CCN1CCCC1CNC(=O)c1cc2c(-c3cccc(OC)c3)nn(C)c2s1 (stereo not drawn)	-	-	-	-	.	.
CC(=O)Oc1ccc(/C=N/NS(=O)(=O)c2ccccc2)cc1	-	-	-	-	.	.
Nc1c(C(=O)Nc2ccc(Cl)cc2)oc2ccccc12	106.6	-	172.8	-	131.6	60.4
O=c1[nH]c(-c2ccc(O)cc2)nc2scc(-c3cccs3)c12	124	-	.	-	86	23
COc1ccc(/C=N/NC(=O)c2cccc(NC(=O)c3ccc(F)cc3)c2)c(C(=O)O)c1OC	105.5	-	-	-	93.2	.
Cn1nc(-c2ccc(Cl)cc2)c2cc(C(=O)N3CCN(c4ccccn4)CC3)sc21	106.2	-	-	-	71.2	45.5
Cc1cc(C)cc(OCC(=O)N/N=C/c2ccccn2)c1	-	-	.	-	.	.
O=C(CN1CCC(n2nnc3cc(F)ccc32)CC1)NCCc1ccccc1	-	-	-	-	.	.
Clc1ccc(/C(Cc2nc3ccccc3[nH]2)=N\Nc2ccccc2)cc1	90.6	-	-	-	-	48.8
O=C(Nc1ccc(F)cc1)c1nsc(Cl)c1Cl	83	-	-	-	222	40
Cn1ncc(Cl)c1C(=O)Nc1ccncc1	-	-	-	-	.	.
O=c1c2ccccc2nc(/C=C/c2cccc([N+](=O)[O-])c2)n1CCO	105.9	-	-	-	68.9	21.0
SMILES	AHR act	ABCB6 inh MLPCN	STAT3 activator	FXN GAA850 act	AHR act confirm	PXR act counter
CSc1nnc2c(n1)[nH]c1c(C)cccc12	-	-	-	-	.	.
Cn1cc(C(=O)N/N=C/C(Br)=C\c2ccccc2)ccc1=O	111.9	-	-	-	76.7	11.0
COc1ccc(S(=O)(=O)Nc2cc3c(C(C)=O)c(C)oc3c3ccccc23)cc1	92	-	-	-	76	255
CC1(C)OC(C(O)(c2ccccc2)c2ccccc2)[C@@H](C(O)(c2ccccc2)c2ccccc2)O1 (stereo partly drawn)	-	-	.	-	.	.
N=c1n(CCN2CCOCC2)c2ccccc2n1CC(=O)c1cccc([N+](=O)[O-])c1	133.7	-	.	-	148.4	86.7
O=[N+]([O-])c1cccnc1-n1cnc2ccccc21	-	-	-	-	.	.
CC(=O)Nc1ccc(NC(=O)CSc2cn(CC(=O)N3CCOCC3)c3ccccc23)cc1	-	-	.	-	.	.
O=C(Nc1nnc(C2CCCCC2)s1)c1ccco1	-	-	-	-	.	.
Nc1c(Cl)cc(C2=NCCn3nc4cc([N+](=O)[O-])ccc4c32)cc1Cl	118	-	.	-	104	54
CCOc1ccc(-n2nc3ccc(N)cc3n2)cc1	.	-	.	-	.	.
CCCn1nc(NC(=O)c2cccs2)c2cc3ccccc3nc21	-	-	-	-	.	.
CCOC(=O)/C=C/C(=O)Nc1ccc(S(=O)(=O)Nc2cc(OC)nc(OC)n2)cc1	.	-	.	-	.	.

Screening data as filed in PubChem.
